Measured values reported in PMC12297526 (Communications Chemistry, 2025).
Where two headings read alike, the source gives them in different places.

Columns and labels:
[1] = 0.1 M KCl; ref 4 (supplement), 15; cited from earlier work
[2] = cited from earlier work; for pMn: 11 (supplement), 8, 17, 18, 34
Zn = type: physicochemical; details: pH = 6.0, 25 mM Zn(II), 37 °C, 1 mM complex; mean ± SD, n = 3
[3] = log P estimation by UPLC retention time; type: physicochemical; details: estimated from UPLC retention time with calibration standards
In short: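 Complexes and standards (DMSO, DMF, pyridine, phenol, nitrobenzene) run on reversed-phase UPLC. C18, 2.5 μm, 2.1 × 100 mm column; 10 mM ammonium acetate/ACN gradient at 0.4 mL min−1. Calibration of log TR against known log P for the standards; complex log P read from its retention time.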

Solubility in pure water = type: physicochemical; details: 25 °C
[4] = pH-potentiometric titration, thermodynamic stability constants of Mn; type: physicochemical; details: for log KMnL: I = 0.1 M KCl, 25 °C, mean ± SD, n = 3
In short: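 Ligand and Mn(II) (1.05:1 molar) in 0.1 M KCl titrated with 0.5 M NaOH from pH 1.7 to 12.0 at 25 °C under nitrogen. MnCl2 stock held at pH 6 and calibrated by ICP-MS. Data fitted for stability constants and speciation; titrations in triplicate. pMn calculated at pH 7.4.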

normal BALB/c mice = assay: In vivo T1-weighted MRI of normal mice, 3.0 T clinical scanner; details: intravenous, 0.05 mmol kg^−1
In short: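 Male BALB/c mice (25 ± 3 g) anaesthetised with avertin (0.6 mL per 20 g) and imaged in a mouse coil at 3.0 T. Coronal and transverse T1-weighted baseline scans taken, then complex given i.v. in PBS pH 7.4 at 0.05 mmol kg−1 and scanning continued ~30 min. Relative enhancement = (SIpost – SIpre)/SIpre × 100% from ROIs on liver and kidney.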

[5] = pH 7.4, 25 °C, [Cu(II)] = 10^-5 M; cited from earlier work
[6] = 20 MHz, 298 K; cited from earlier work
[7] = complexes with heptadentate ligands

O=C(O)CN1CCNCCN(CC(=O)O)CCNCC1 [1,7-DO2A]
Σ log KiH [1]: 28.05

O=C(O)CN1CCNCCN(CC(=O)O)CCN(CC(=O)O)CC1 [DO3A]
log KMnL [2, 7]: 16.55

CCOc1ccc(C[C@@H](CN(CCN(CC(=O)[O-])CC(=O)[O-])CC(=O)[O-])N(CC(=O)[O-])CC(=O)[O-])cc1.[Gd+3].[Na+].[Na+] [Gd(EOB-DTPA)]
t1/2 (dissociation half-life) (Zn): 0.25 h

O=C([O-])CN1CCNCCNCCN(CC(=O)[O-])CC1.[Mn+2] [Mn(1,4-DO2A)]
log P [3]: 0.57 | log KMnL ([2]; introduction, Mn(1,4-DO2A) vs Mn(NOTA)): 16.1 | Solubility (Solubility in pure water): 260 mg/mL | log KMnL [4]: 15.5 | pMn ([4]; pH 7.4, [Mn(II)] = [L] = 10^−5 M): 7.20 | excretion route / organ preference seen by MRI (normal BALB/c mice): predominantly excreted through the renal route | half-life (t1/2) [5]: 48 h | ^20r1 (relaxivity) [6]: 2.1 mM⁻¹ s⁻¹

O=C([O-])CN1CCNCCN(CC(=O)[O-])CCNCC1.[Mn+2] [Mn(1,7-DO2A)]
log P [3]: 0.47 | log KMnL [4]: 14.7

O=C([O-])CN1CCNCCN(CC(=O)[O-])Cc2cccc(n2)C1.[Mn+2] [Mn(3,9-PC2A)]
pMn ([2]; 0.15 M NaCl): 8.64 | log KMnL ([2]; 0.15 M NaCl, 11 (supplement), 17): 17.09 | half-life (t1/2) [5]: 21 h

O=C(O)CN1CCN(CC(=O)O)Cc2cccc(n2)CN(CC(=O)O)CC1 [PCTA]
log KMnL [2, 7]: 16.83

Mn(EDTA)
pMn ([2]; 0.15 M NaCl): 7.83 | half-life (t1/2) [5]: 0.08 h
